This excerpt belongs to a sample that is enriched for hits.
NLRP3 yeast inh – inhibitors of NALP3 inflammasome in yeast | Yeast reconstituted NLRP3/ASC/caspase-1, beta-gal luminescence, 24 h | inhibition, % at 10 µM | actives 0.39% (n = 330,000) | AID 2825;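 active = inhibition of 50% or more; inactive = inhibition below 50%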
L major viab – inhibitors of Leishmania major promastigote growth; Leishmania major promastigotes, resazurin fluorescence viability; inhibition, % at 10 µM; actives 9% (n = 200,000); AID 1063; in the data active = inhibition above about 50%;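 also: promastigotes grown with compound for 44 hours at 28 °C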
Calb FLC – affects C. albicans growth with fluconazole. C. albicans CaCi-2 + fluconazole, Alamar Blue growth, 48 h. growth inhibition, % (test concentration not listed). actives 0.57% (n = 300,000);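 active = growth inhibition above about 58% in most replicates, limit read from the data, passing the limit was not always enough; inconclusive = exactly half the replicates above a set limit; inactive = most replicates below a set limit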;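 also: all wells also contain fluconazole at 8 µg/ml as a sub-toxic cotreatment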
NALP1 yeast inh – inhibitors of NALP1 inflammasome in yeast; S. cerevisiae NALP1/ASC/caspase-1 growth, X-gal OD620, 72 h; inhibition, % at 10 µM; actives 0.61% (n = 280,000); AID 2071; in the data active = inhibition mostly above about 24%, no sharp cut-off; inactive = mostly below about 32%
T cruzi repl – T. cruzi replication inhibition | T. cruzi beta-gal in NIH3T3, luminescence, 90 h | inhibition, % (no concentration beside the values) | actives 1.4% (n = 300,000) | AID 1885;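 active = mean inhibition across valid replicates above about 55%, limit read from the data; inconclusive = mean below that limit but half or more replicates reach it; inactive = mean below it, under half of replicates reach it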;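 also: signal also drops with host cell toxicity which is not excluded here; higher percent means less beta-gal luminescence so fewer parasites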
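Material: NIH/3T3 host cells with β-galactosidase reporter T. cruzi; Input: 5,000 host fibroblasts per well; Medium: DMEM, 2% fetal bovine serum; Compound: 50 nL DMSO compound solution per well; Schedule: 3 h host attachment, then at least 90 h co-culture; Detection: luminescent β-galactosidase signal after 60 min lysis.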
PolyA inh – inhibitors of polyadenylation in S. cerevisiae | S. cerevisiae SKY197-pL101 polyadenylation reporter, beta-gal luminescence; efflux-impaired pdr1/pdr3 knockout yeast; score 100 = 6 SD above DMSO | activity score, % at 12 µM | actives 0.02% (n = 300,000) | AID 1875;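 active = lowest replicate activity score at least 50, where 100 means six control SD above control mean; inconclusive = lowest score under 50 but half or more replicates reach 50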;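 also: yeast exposed to compound for 9 h at 30 °C; higher score means more reporter readthrough which indicates perturbed polyadenylation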
A number is an active result.

CC(C)C(NC(=O)C(NC(=O)C1O[C@@H]2OC(C)(C)O[C@@H]2[C@H]2OC(C)(C)O[C@@H]12)C(C)C)C(=O)O (some centres not stated) was read as NLRP3 yeast inh inactive, L major viab inactive, Calb FLC inactive, NALP1 yeast inh inactive, T cruzi repl inactive and PolyA inh inactive.
For Cc1cc(Cl)ccc1OCCCC(=O)NC1CCN(C)CC1 the results were NLRP3 yeast inh inactive, L major viab inactive, Calb FLC inactive, NALP1 yeast inh inactive, T cruzi repl 71 and PolyA inh inactive.
Screening O=C(c1ccccc1)c1ccc(N2CCOCC2)c(F)c1 returned NLRP3 yeast inh inactive, L major viab 53.1, Calb FLC inactive, NALP1 yeast inh inactive, T cruzi repl inactive and PolyA inh inactive.
For FC(F)(F)c1cccc(-c2cc(C3CCNCC3)[nH]n2)c1 the results were NLRP3 yeast inh inactive, Calb FLC inactive, NALP1 yeast inh inactive, T cruzi repl 56 and PolyA inh inactive.
COc1ccc(S(=O)(=O)Nc2ccc3c(c2)OCCO3)cc1Cl was read as NLRP3 yeast inh inactive, L major viab 71, Calb FLC inactive, NALP1 yeast inh inactive, T cruzi repl inactive and PolyA inh inactive.
CCn1c(SCC(=O)N2c3ccccc3CC2C)nnc1-c1ccco1 (configuration not stated) was read as NLRP3 yeast inh inactive, L major viab inactive, Calb FLC inactive, T cruzi repl inactive and PolyA inh inactive.
CN(C(=O)c1sc2nc(N3CCOCC3)c3c(c2c1N)CCCC3)c1ccccc1 was read as NLRP3 yeast inh inactive, L major viab 100, Calb FLC inactive, NALP1 yeast inh inactive, T cruzi repl inactive and PolyA inh inactive.
Screening Cc1nn(-c2ccccc2)c2sc(C(=O)N(CC(=O)NC(C)(C)C)Cc3ccco3)cc12 returned NLRP3 yeast inh inactive, L major viab 59.8, Calb FLC inactive, NALP1 yeast inh inactive, T cruzi repl inactive and PolyA inh inactive.
For COc1ccc(N(CC(=O)Nc2nc3ccc(C)cc3s2)S(=O)(=O)c2c(C)nn(C)c2C)cc1 the results were NLRP3 yeast inh inactive, L major viab 66, Calb FLC inactive, NALP1 yeast inh inactive, T cruzi repl inactive and PolyA inh inactive.
`CSc1cccc(NS(=O)(=O)c2ccc(F)cc2)c1` gave NLRP3 yeast inh inactive, L major viab 55.5, Calb FLC inactive, NALP1 yeast inh inactive, T cruzi repl inactive and PolyA inh inactive.
For CN(CC(=O)Nc1ccc(Cl)cc1)S(=O)(=O)c1cccc2cccnc12 the results were NLRP3 yeast inh inactive, L major viab inactive, Calb FLC inactive, NALP1 yeast inh 37.3, T cruzi repl inactive and PolyA inh inactive.
For Cc1ccc2nc(-c3ccncc3)c(NC3CCCC3)n2c1 the results were NLRP3 yeast inh inactive, L major viab inactive, Calb FLC inactive, NALP1 yeast inh inactive, T cruzi repl 77 and PolyA inh inactive.
`CCOC(=O)C1CCN(S(=O)(=O)c2ccc(Cl)cc2OC)CC1` gave NLRP3 yeast inh inactive, L major viab inactive, Calb FLC inactive, NALP1 yeast inh inactive, T cruzi repl inactive and PolyA inh inactive.
Screening O=S(=O)(Nc1nc2ccccc2nc1Nc1ccc2c(c1)OCCO2)c1cccs1 returned NLRP3 yeast inh inactive, L major viab 53, Calb FLC inactive, NALP1 yeast inh inactive, T cruzi repl inactive and PolyA inh inactive.
c1ccc(C2CCCN(Cc3nc(CC4CC4)no3)CC2)cc1 (configuration not stated) was read as NLRP3 yeast inh inactive, L major viab inactive, Calb FLC inactive, NALP1 yeast inh inactive, T cruzi repl inactive and PolyA inh inactive.
For O=C(NC1CC1)C1CCN(C2CCN(C(=O)/C=C/c3cccc(F)c3F)CC2)CC1 the results were NLRP3 yeast inh inactive, L major viab 82, Calb FLC inactive, NALP1 yeast inh inactive, T cruzi repl inactive and PolyA inh inactive.
CCCCN(C)CCC(=O)Nc1ccc(C)cc1 was read as NLRP3 yeast inh inactive, L major viab 90.0, Calb FLC inactive, NALP1 yeast inh inactive, T cruzi repl inactive and PolyA inh inactive.
CNC(=O)c1ccc(Nc2nnc(-c3ccc(C(N)=O)cc3)c3ccccc23)cc1 was read as NLRP3 yeast inh inactive, Calb FLC inactive, NALP1 yeast inh inactive, T cruzi repl inactive and PolyA inh inactive.
Cc1c(Cl)cnc(NC(=O)CSc2nncs2)c1Cl was read as NLRP3 yeast inh inactive, L major viab inactive, Calb FLC 112, T cruzi repl inactive and PolyA inh inactive.
Screening CC1CC(C)CN(S(=O)(=O)N2CCC(C(=O)NCc3ccco3)CC2)C1 (configuration not stated) returned NLRP3 yeast inh inactive, L major viab inactive, Calb FLC inactive, NALP1 yeast inh inactive, T cruzi repl inactive and PolyA inh inactive.
CCOc1ccccc1NC(=O)CSc1ccccc1 was read as NLRP3 yeast inh inactive, L major viab inactive, Calb FLC inactive, NALP1 yeast inh 27, T cruzi repl inactive and PolyA inh inactive.
For COc1cccc(C(c2nnnn2Cc2ccco2)N2CCN(c3cccc(C)c3C)CC2)c1OC (configuration not stated) the results were NLRP3 yeast inh inactive, L major viab 58, Calb FLC inactive, NALP1 yeast inh inactive, T cruzi repl inactive and PolyA inh inactive.
Screening Cc1cnccc1CN(C)Cc1cn(C)nc1-c1ccc(Oc2ccccc2)cc1 returned NLRP3 yeast inh inactive, L major viab 89, Calb FLC inactive, NALP1 yeast inh inactive, T cruzi repl 70 and PolyA inh inactive.
CC(=O)Nc1ccc(NC(=O)COC(=O)C2CCCCC2)cc1 was read as NLRP3 yeast inh inactive.
Screening CCCCc1c(O)c2ccccc2n(CCCC)c1=O returned NLRP3 yeast inh inactive, L major viab inactive, Calb FLC inactive, NALP1 yeast inh inactive, T cruzi repl inactive and PolyA inh inactive.
For COc1ccccc1NS(=O)(=O)c1ccc(N2CCOCC2)c(N)c1 the results were NLRP3 yeast inh inactive.
Screening Cc1cc(C)cc(NC(=O)COc2ccc(C(=S)N3CCOCC3)cc2)c1 returned NLRP3 yeast inh inactive, L major viab inactive, Calb FLC inactive, NALP1 yeast inh inactive, T cruzi repl inactive and PolyA inh inactive.
Nc1nc(Nc2ccccc2)nc2ccccc12 was read as NLRP3 yeast inh inactive, L major viab 79.5, Calb FLC inactive, NALP1 yeast inh inactive, T cruzi repl inconclusive and PolyA inh inactive.
C=CCOn1c(=O)c(-c2ccc(Br)cc2)[n+]([O-])c2ccccc21 was read as NLRP3 yeast inh inactive, Calb FLC inactive, NALP1 yeast inh inactive, T cruzi repl inactive and PolyA inh inactive.
